Reference: ChEMBL document CHEMBL1153348, “Semi-synthetic analogs of pinitol as potential inhibitors of TNF-alpha cytokine expression in human neutrophils” (2009)
Active and inactive are the calls of the source. The calls are words filed in the database; no cut-off is given here.

Tested on: not listed separately
Test: Antiinflammatory activity in human neutrophils assessed as inhibition of LPS-induced intracellular TNFalpha expression at 1 ug/mL after 3 hrs by flow cytometry
Format: functional, Neutrophil
Parameters: scale not given: the % may be the effect or the level left
Procedure, shortened: (§1)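 Neutrophils were isolated from human blood: spun at 250g for 20 min, and the platelet-rich layer was discarded. The lower layer was spun at 1800g, and the buffy coat was layered on histopaque and spun at 700g. RBCs were lysed and the cells washed with PBS. Cells were given LPS plus compound for 3 h in a CO2 incubator, permeabilised, stained 30 min in the dark with conjugated anti-TNF-α mAb, and read by flow cytometry.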
Compound `CO[C@@H]1[C@@H](OC(C)=O)[C@@H](OC(C)=O)[C@H](O)[C@H](OC(C)=O)[C@H]1OC(C)=O` has an Activity of 33.46%. `CO[C@H]1[C@H](OC(C)=O)[C@H]2OC(C)(C)O[C@H]2[C@@H]2OC(C)(C)O[C@H]12` gave an Activity of 42.58%. For `CCCC(=O)O[C@H]1[C@H](OC)[C@H]2OC(C)(C)O[C@H]2[C@@H]2OC(C)(C)O[C@H]12`, the Activity was 39.54%. Work on `CCCC(=O)O[C@H]1[C@H](OC(=O)CCC)[C@H](OC(=O)CCC)[C@@H](OC)[C@H](OC(=O)CCC)[C@H]1OC(=O)CCC` yielded an Activity of 52.47%. In the case of `CO[C@H]1[C@H](OC(=O)C(C)C)[C@H]2OC(C)(C)O[C@H]2[C@@H]2OC(C)(C)O[C@H]12`, the Activity was 20.65%. `CCO[C@H]1[C@H](OC)[C@H]2OC(C)(C)O[C@H]2[C@@H]2OC(C)(C)O[C@H]12` gave an Activity of 38.4%. With `CO[C@H]1[C@H](OC)[C@H]2OC(C)(C)O[C@H]2[C@@H]2OC(C)(C)O[C@H]12` the Activity was 33.33%. For `CO[C@H]1[C@H](OC(C)=O)[C@@H](OC(C)=O)[C@@H](OC(C)=O)[C@H](O)[C@@H]1OC(C)=O`, the Activity was 1.14%. For `CO[C@H]1[C@H](O)[C@H]2OC(C)(C)O[C@H]2[C@@H]2OC(C)(C)O[C@@H]21`, the Activity was 13.09%. Compound `CO[C@@H]1[C@@H](OC(=O)c2ccccc2)[C@@H](OC(=O)c2ccccc2)[C@H](OC(=O)c2ccccc2)[C@H](OC(=O)c2ccccc2)[C@H]1OC(=O)c1ccccc1` has an Activity of 51.71%. Compound `CO[C@H]1C(=O)[C@H]2OC(C)(C)O[C@H]2[C@@H]2OC(C)(C)O[C@@H]21` has an Activity of 50.57%. Compound `CCO[C@@H]1[C@@H](O)[C@@H](O)[C@H](O)[C@H](O)[C@H]1OC` has an Activity of 36.5%. In the case of `CO[C@@H]1[C@@H](O)[C@@H](O)[C@H](O)[C@H](O)[C@H]1OC(C)=O`, the Activity was 2.28%. `C=CCO[C@@H]1[C@@H](O)[C@@H](O)[C@H](O)[C@H](O)[C@H]1OC` showed an Activity of 29.65%. With `CCC(=O)O[C@@H]1[C@@H](O)[C@@H](O)[C@H](O)[C@H](O)[C@H]1OC` the Activity was 20.91%. For `CCC(=O)O[C@H]1[C@H](OC)[C@H]2OC(C)(C)O[C@H]2[C@@H]2OC(C)(C)O[C@H]12`, the Activity was 32.14%. Work on `CCCC(=O)O[C@@H]1[C@@H](O)[C@@H](O)[C@H](O)[C@H](O)[C@H]1OC` yielded an Activity of 8.36%. In the case of `CO[C@@H]1[C@@H](O)[C@@H](O)[C@H](O)[C@H](O)[C@H]1OC(=O)C(C)C`, the Activity was 17.85%. `CCC(=O)O[C@H]1[C@H](OC(=O)CC)[C@H](OC(=O)CC)[C@@H](OC)[C@H](OC(=O)CC)[C@H]1OC(=O)CC` showed an Activity of 30.79%. Compound `CO[C@@H]1[C@@H](OC(C)=O)[C@@H](OC(C)=O)[C@H](OC(C)=O)[C@H](OC(C)=O)[C@H]1OC(C)=O` has an Activity of 33.46%. Compound `CO[C@H]1[C@H](O)[C@@H](O)[C@@H](O)[C@H](O)[C@@H]1O` [METHYLINOSITOL] has an Activity of 30.03%. `C=CCO[C@H]1[C@H](OC)[C@H]2OC(C)(C)O[C@H]2[C@@H]2OC(C)(C)O[C@H]12` gave an Activity of 34.98%. With `CO[C@H]1[C@H](Cl)[C@H]2OC(C)(C)O[C@H]2[C@@H]2OC(C)(C)O[C@@H]21` the Activity was 37.64%. With `CO[C@@H]1[C@@H](O)[C@@H](O)[C@H](O)[C@H](O)[C@H]1OC` the Activity was 39.16%.

Tested on: not listed separately
Test: Antiinflammatory activity in human neutrophils assessed as inhibition of LPS-induced intracellular TNFalpha expression at 10 ug/mL after 3 hrs by flow cytometry
Format: functional, Neutrophil
Parameters: scale not given: the % may be the effect or the level left
Procedure, shortened: as §1
In the case of `COc1ccc(C2CNC(=O)C2)cc1OC1CCCC1` (stereo not drawn) [ROLIPRAM], the Activity was 52.85%.

Tested on: Neutrophil (Homo sapiens)
Test: Antiinflammatory activity in human neutrophils assessed as inhibition of LPS-induced intracellular TNFalpha expression
For `CCCC(=O)O[C@H]1[C@H](OC(=O)CCC)[C@H](OC(=O)CCC)[C@@H](OC)[C@H](OC(=O)CCC)[C@H]1OC(=O)CCC`, the Activity was “Active”. For `CO[C@@H]1[C@@H](OC(=O)c2ccccc2)[C@@H](OC(=O)c2ccccc2)[C@H](OC(=O)c2ccccc2)[C@H](OC(=O)c2ccccc2)[C@H]1OC(=O)c1ccccc1`, the Activity was “Active”. In the case of `CO[C@H]1C(=O)[C@H]2OC(C)(C)O[C@H]2[C@@H]2OC(C)(C)O[C@@H]21`, the Activity was “Active”.
